ChEMBL document CHEMBL1156146 (Bioorg Med Chem Lett, 2009)
Active and inactive are the calls of the source. No cut-off for these calls is given here.

Columns and labels:
5-lipoxygenase = target: T1, 5-lipoxygenase (Solanum tuberosum, UniProt O49150); assay: Inhibition of potato 5-LOX after 5 mins by enzyme immuno assay
T1 sequence (O49150 whole entry): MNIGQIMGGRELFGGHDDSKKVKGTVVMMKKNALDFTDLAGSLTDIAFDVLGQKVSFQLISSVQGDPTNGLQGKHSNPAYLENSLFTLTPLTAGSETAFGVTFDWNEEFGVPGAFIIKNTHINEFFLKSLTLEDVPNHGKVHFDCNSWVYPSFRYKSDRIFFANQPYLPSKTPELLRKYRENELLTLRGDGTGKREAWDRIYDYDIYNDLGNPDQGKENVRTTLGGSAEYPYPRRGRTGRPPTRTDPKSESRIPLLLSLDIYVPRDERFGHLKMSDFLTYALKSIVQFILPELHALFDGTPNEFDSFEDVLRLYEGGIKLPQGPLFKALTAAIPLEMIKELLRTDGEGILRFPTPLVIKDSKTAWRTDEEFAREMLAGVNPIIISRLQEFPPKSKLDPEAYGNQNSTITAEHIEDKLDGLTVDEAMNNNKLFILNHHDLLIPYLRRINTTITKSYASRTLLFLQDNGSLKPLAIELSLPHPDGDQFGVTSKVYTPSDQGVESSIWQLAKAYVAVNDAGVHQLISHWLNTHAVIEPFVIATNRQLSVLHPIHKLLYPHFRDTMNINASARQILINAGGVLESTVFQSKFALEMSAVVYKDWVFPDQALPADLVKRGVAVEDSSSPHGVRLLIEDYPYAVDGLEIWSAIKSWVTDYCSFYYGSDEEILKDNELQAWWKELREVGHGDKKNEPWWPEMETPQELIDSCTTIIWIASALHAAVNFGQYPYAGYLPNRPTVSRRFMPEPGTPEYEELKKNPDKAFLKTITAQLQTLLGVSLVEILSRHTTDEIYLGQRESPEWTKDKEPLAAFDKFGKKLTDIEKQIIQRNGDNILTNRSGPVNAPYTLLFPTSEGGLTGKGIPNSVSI
In short: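 Potato 5-LOX inhibition measured with a LOX assay kit. IC50 is the mean of two determinations, deviation from the mean <10%.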

[1] = Selectivity index, ratio of IC50 for ovine COX-1 to IC50 for human recombinant COX-2
[2] = target: Prostaglandin G/H synthase 1 (Ovis aries) (UniProt P05979); assay: Inhibition of ovine COX-1 by enzyme immuno assay
Rattus norvegicus [3] = assay: Ratio of compound ED50 to aspirin ED50 for inhibition of carrageenan-induced foot paw edema in po dosed rat after 3 hrs; type: functional
[4] = target: T2, Prostaglandin G/H synthase 2 (Homo sapiens, UniProt P35354); assay: Inhibition of human recombinant COX-2 by enzyme immuno assay
T2 sequence (P35354 whole entry): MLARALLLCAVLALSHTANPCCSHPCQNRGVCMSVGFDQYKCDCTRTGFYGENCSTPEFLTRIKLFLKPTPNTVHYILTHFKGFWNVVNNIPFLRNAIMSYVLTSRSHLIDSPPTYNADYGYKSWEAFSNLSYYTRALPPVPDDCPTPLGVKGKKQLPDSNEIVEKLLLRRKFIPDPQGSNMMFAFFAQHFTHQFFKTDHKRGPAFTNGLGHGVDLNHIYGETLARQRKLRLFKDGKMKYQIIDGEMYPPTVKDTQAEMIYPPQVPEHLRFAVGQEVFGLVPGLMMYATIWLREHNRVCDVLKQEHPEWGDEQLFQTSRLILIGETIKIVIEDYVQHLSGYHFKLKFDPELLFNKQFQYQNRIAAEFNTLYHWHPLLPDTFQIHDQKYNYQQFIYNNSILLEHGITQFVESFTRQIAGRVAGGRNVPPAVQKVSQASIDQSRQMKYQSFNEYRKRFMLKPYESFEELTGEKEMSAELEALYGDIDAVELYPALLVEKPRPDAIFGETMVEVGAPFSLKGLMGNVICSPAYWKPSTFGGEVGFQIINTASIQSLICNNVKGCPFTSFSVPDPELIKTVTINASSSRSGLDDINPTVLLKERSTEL

Rattus norvegicus [5] = assay: Antiinflammatory activity against assessed as inhibition of carrageenan-induced foot paw edema in po dosed rat after 3 hrs; type: functional
In short: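 Oral dosing; edema induced by carrageenan in rat paw and measured 3 h after administration. ED50 (µmol/kg) derived from the dose–response.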

Rattus norvegicus [6] = assay: Gastrointestinal toxicity in rat assessed ulcer index at 1.38 mmol/kg, po after 6 hrs relative to aspirin; type: organism-based; details: in vivo
In short: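 Rats fasted 24 h (water allowed) and dosed orally at 1.38 mmol/kg as a suspension in 1% methylcellulose. Killed 6 h later; stomachs opened along greater curvature, rinsed, and lesions measured by magnifier. Lesions up to 1 mm rated 1, 1–2 mm rated 2, >2 mm rated by length in mm. UI is summed lesion length per stomach averaged over n = 4; mean ± SEM.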

Rattus norvegicus [7] = assay: Ratio of compound ED50 to ibuprofen ED50 for inhibition of carrageenan-induced foot paw edema in po dosed rat after 3 hrs; type: functional
In short: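 Carrageenan-induced paw edema in rats, test compound given orally. […] The ratio compares the compound ED50 with the ibuprofen ED50 from this model.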

| Structure (SMILES) | IC50 (5-lipoxygenase) | Ratio IC50 [1] | IC50 [2] | Ratio ED50 (Rattus norvegicus [3]) | IC50 [4] | ED50 (Rattus norvegicus [5]) | UI (Rattus norvegicus [6]) | Ratio ED50 (Rattus norvegicus [7]) |
| --- | --- | --- | --- | --- | --- | --- | --- | --- |
| O=C(O)/C=C/c1ccc(O)c(O)c1 [CAFFEIC ACID] | 4000 nM | – | – | – | – | – | – | – |
| O=C(O)c1ccc(-c2ccn(C(F)F)c(=O)c2)cc1O | 4700 nM | > 22 | > 100 µM | 1.4 | 4.4 µM | 497 µmol/kg | 0 | – |
| CC(=O)NS(=O)(=O)c1ccc(-c2ccn(C(F)F)c(=O)c2)cc1C(=O)O | 320 nM | > 5 | > 100 µM | – | 17.6 µM | inactive | – | – |
| O=C(O)c1cc(-c2ccc(F)cc2F)ccc1O [DIFLUNISAL] | – | – | – | – | – | 68 µmol/kg | – | – |
| CC(=O)NS(=O)(=O)c1cc(-c2ccn(C(F)F)c(=O)c2)ccc1C(=O)O | 280 nM | > 38 | > 100 µM | 2.8 | 2.6 µM | 258 µmol/kg | – | 1.3 |
| O=C(O)c1cc(-c2ccn(C(F)F)c(=O)c2)ccc1O | 370 nM | > 15 | 15.4 µM | 1.6 | 0.98 µM | 434 µmol/kg | 0 | – |
| CC(=O)Oc1ccccc1C(=O)O [ASPIRIN] | – | – | – | – | – | 716 µmol/kg | 57.4 | – |
